Data on 5 molecules can be found in ChEMBL document CHEMBL1141070, “Synthesis and biological activity of flurbiprofen analogues as selective inhibitors of beta-amyloid(1)(-)(42) secretion” (J Med Chem, 2005).

A word on the IC50: it is the point on the concentration scale where inhibition reaches its midpoint. A low value points to greater potency in that assay. A word on the inhibition: it is the percentage by which the read-out fell short of the control. In general, Papp refers to the rate of passage across a membrane or cell layer, normalised by area and donor concentration. As a reminder, the half-life is the time in which the quantity being followed falls by half. Read a low half-life as rapid decline. In general, Tmax refers to the time from dosing to the highest level. Broadly, the bioavailability is dose-corrected exposure relative to a reference, in per cent. Higher therefore signals much systemic uptake. What is called Cmax is the maximum level reached in the sampled fluid or tissue.

The target of data set [1] is T1, Cytochrome P450 2C9 (Homo sapiens, UniProt P11712). The experiment in a line: Interaction with human cytochrome P450 isoform 2C9 expressed in baculovirus-insect cells. Format: ADME. The procedure, abridged:
(§1)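 Microsomes from baculovirus-insect cells expressing human CYP1A2, 2C9, 2C19, 2D6 or 3A4. Compound serially diluted with an NADPH-regenerating mix (16.3 μM NADP+, 0.83 mM glucose-6-phosphate, 0.83 mM MgCl2, 0.4 U/mL G6PDH). Pre-warmed 10 min at 37 °C, then isoform-specific substrate added in 0.35 M potassium phosphate pH 7.4. Fluorometric read-out; IC50 by nonlinear regression.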

Data set [2] has as its target T2, Amyloid-beta precursor protein (Homo sapiens, UniProt P05067). In words: Concentration required to inhibit A beta 40 peptide 100 um.
Target sequence in this assay (P05067 whole entry, canonical isoform): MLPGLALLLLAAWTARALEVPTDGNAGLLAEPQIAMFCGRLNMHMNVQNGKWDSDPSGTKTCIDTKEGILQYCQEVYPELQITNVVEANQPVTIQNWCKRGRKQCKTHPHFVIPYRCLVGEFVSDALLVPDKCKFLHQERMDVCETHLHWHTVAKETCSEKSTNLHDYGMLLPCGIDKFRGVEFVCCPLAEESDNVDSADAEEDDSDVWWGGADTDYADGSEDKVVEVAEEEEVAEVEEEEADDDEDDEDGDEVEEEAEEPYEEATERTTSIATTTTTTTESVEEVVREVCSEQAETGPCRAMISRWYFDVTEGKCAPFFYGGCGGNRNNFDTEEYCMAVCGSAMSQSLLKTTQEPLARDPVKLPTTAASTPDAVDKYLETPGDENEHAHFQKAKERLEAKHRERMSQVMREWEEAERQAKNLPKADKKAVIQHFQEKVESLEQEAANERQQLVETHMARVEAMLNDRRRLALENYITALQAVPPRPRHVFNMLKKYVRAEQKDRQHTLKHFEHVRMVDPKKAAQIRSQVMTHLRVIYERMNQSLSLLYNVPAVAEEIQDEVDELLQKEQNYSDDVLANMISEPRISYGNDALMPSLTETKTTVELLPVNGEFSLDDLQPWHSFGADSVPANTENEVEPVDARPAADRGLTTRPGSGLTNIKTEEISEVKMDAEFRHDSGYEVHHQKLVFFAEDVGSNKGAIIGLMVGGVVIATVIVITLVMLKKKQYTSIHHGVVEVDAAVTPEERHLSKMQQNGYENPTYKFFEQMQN
Another data set deals with Cytochrome P450 3A4 (Homo sapiens, UniProt P08684). In words: Interaction with human cytochrome P450 isoform 3A4 expressed in baculovirus-insect cells. It counts as ADME. The procedure, abridged: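 Supersome microsomes from baculovirus-insect cells expressing human CYP1A2, 2C9, 2C19, 2D6 or 3A4 were used with isoform-specific fluorogenic substrates. Compounds were serially diluted with an NADP⁺/glucose-6-phosphate regenerating system in 0.35 M potassium phosphate, pH 7.4. Plates were prewarmed 10 min at 37 °C, reactions stopped with acetonitrile/Tris, and fluorescence read. IC50 was obtained by nonlinear regression.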
Chain of Cytochrome P450 3A4 (P08684 whole entry, canonical isoform): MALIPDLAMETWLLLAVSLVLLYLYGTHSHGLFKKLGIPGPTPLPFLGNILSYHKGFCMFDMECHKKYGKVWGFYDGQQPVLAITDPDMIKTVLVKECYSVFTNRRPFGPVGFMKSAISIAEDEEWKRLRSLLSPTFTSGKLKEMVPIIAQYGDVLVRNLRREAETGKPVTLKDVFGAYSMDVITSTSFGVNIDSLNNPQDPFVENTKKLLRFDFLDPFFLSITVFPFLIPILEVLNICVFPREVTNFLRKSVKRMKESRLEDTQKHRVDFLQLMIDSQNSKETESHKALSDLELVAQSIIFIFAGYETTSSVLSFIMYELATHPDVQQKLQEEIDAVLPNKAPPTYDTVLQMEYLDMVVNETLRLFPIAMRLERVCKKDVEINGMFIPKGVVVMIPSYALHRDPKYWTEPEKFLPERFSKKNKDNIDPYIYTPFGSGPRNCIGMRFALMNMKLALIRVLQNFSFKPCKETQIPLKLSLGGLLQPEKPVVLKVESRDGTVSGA

The target in data set [3] is T3, Prostaglandin G/H synthase 1 (Rattus norvegicus) (UniProt Q63921).
T3 sequence (whole entry): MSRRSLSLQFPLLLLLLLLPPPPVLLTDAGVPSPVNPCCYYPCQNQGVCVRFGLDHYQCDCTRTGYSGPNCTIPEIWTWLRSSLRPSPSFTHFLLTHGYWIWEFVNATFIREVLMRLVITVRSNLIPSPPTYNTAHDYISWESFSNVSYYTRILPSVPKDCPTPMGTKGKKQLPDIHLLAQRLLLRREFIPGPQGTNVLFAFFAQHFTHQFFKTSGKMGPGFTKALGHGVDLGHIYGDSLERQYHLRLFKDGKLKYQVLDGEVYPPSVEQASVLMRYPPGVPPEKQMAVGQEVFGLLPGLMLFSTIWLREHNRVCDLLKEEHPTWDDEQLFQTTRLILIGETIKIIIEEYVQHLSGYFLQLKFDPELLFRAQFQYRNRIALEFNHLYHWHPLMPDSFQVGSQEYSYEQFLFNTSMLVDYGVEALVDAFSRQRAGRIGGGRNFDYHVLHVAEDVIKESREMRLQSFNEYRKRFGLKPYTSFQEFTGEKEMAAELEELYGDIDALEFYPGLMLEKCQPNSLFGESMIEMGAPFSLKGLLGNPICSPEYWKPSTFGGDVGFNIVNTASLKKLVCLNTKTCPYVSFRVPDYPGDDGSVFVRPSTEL
In words: Percent inhibition against cyclooxygenase-1 at 100 uM in rat blood. The method, boiled down:
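Fresh rat whole blood preincubated 1 h at 37 °C with compound (100 μM) or DMSO (0.3% final). Stimulated 30 min with A23187 calcium ionophore; plasma thromboxane B2 measured by radioimmunoassay.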

In data set [4] the target is T2, Amyloid-beta precursor protein. As to conditions: at 100 µM.
Target sequence in this assay (P05067 whole entry, canonical isoform): as the sequence (P05067 whole entry, canonical isoform) above
Data set [5] deals with T1, Cytochrome P450 2C9. The experiment in a line: Interaction with human cytochrome P450 isoform 2C9 expressed in baculovirus-insect cells; Activation was observed due to interference in assay. It counts as ADME. The method, boiled down:
as §1

Data set [6] addresses T2, Amyloid-beta precursor protein. The experiment in a line: Inhibitory concentration against beta-amyloid-42 (Abeta42) secretion was evaluated in human neuroglioma cells (H4-APP695NL). Format: functional, cell-based. The method, boiled down: (§2)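 H4-APP695NL human neuroglioma cells (APP695 Swedish K595N/M596L) seeded at 2 × 10^5/well and grown 24 h to confluence. Increasing compound concentrations added overnight; DMSO 1% as vehicle. Supernatant Aβ42 or Aβ40 measured by electrochemiluminescence immunoassay: biotinylated 4G8 plus C-terminus-specific rabbit antibodies, captured on streptavidin beads.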
Target sequence in this assay (P05067 18-770 limits assumed): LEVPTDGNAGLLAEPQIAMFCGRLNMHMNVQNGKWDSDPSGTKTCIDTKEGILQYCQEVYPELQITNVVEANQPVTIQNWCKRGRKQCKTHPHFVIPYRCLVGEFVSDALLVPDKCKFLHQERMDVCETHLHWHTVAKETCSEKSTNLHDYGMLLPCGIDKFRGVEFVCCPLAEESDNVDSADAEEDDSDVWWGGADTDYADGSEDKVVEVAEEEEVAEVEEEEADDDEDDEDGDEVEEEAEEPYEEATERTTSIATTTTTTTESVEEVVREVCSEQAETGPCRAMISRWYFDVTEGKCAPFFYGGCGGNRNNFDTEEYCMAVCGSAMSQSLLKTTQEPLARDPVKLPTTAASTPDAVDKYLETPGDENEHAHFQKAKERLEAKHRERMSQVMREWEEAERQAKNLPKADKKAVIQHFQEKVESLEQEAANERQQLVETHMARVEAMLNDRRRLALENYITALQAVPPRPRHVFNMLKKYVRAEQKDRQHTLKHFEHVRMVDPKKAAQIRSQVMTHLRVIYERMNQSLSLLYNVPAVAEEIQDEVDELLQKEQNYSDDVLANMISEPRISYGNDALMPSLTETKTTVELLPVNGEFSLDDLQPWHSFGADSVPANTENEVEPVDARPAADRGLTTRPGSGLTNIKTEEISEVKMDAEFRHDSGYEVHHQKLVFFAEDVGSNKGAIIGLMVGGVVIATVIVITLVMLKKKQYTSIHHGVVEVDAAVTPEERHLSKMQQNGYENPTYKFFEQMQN

Data set [7] shares this target. The experiment in a line: Concentration required to inhibit A beta 40 peptide. The method, boiled down: as §2
Target sequence in this assay (P05067 whole entry, canonical isoform): as the sequence (P05067 whole entry, canonical isoform) above
A short description of data set [8]: Intestinal drug absorption was estimated in vitro using human colon adenocarcinoma (Caco-2) cell monolayers. Format: ADME. The method, boiled down:
(§3)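 Caco-2 monolayers on polycarbonate Transwell inserts, 2 h at 37 °C. Apical and basolateral solutions analysed by LC-MS/MS (SRM). Papp = Cb·Vb/(C0·A·t).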

The next data set has as its system Caco-2. In words: Permeability in the Caco-2 cell; high absorption. It counts as ADME, cell-based. To be noted: human. The method, boiled down: as §3
(In general: Caco-2 monolayers are a common model of the intestinal barrier.)

Data set [9] deals with T4, Cytochrome P450 2C19 (Homo sapiens, UniProt P33261). The experiment in a line: Compound dissolved in DMSO was tested for interaction with baculovirus-insect cells expressing human cytochrome P450 at 100 uM. Format: ADME. The method, boiled down: as §1
T4 sequence (P33261 whole entry): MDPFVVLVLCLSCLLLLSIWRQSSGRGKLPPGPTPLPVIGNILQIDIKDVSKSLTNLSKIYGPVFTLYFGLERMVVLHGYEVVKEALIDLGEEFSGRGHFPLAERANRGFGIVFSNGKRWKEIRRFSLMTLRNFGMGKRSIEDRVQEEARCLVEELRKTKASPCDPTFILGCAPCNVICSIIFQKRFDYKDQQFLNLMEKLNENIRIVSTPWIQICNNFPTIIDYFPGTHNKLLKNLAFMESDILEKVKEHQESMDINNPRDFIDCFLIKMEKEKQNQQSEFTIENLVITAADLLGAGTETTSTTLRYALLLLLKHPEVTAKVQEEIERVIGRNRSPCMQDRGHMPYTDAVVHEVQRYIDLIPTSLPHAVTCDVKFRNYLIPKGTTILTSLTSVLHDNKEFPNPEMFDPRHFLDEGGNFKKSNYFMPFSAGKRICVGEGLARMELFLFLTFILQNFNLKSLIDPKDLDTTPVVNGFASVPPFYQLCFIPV
Data set [10] is described as follows: Area under curve after administration to rats at a dose of 7.6 mg/kg orally. Format: ADME, organism-based. Set-up: dose 7.6 mg/kg, route oral. To be noted: rat, in vivo, po.
A short description of data set [11]: Elimination phase half-life after administration to rats at a dose of 7.6 mg/kg orally. It counts as ADME, organism-based. Set-up: dose 7.6 mg/kg, route oral. To be noted: rat, in vivo, po.
The nature of data set [12]: In vivo steady state metabolic clearance of the compound. As to conditions: rat.
Data set [13] addresses T4, Cytochrome P450 2C19. The experiment in a line: Compound was tested for interaction with baculovirus-insect cells expressing human cytochrome P450; No interactions at 100 uM. Format: ADME.
Data set [14] can be described thus: Maximum time corresponding to maximum concentration after administration to rats at a dose of 1.5 mg/kg intravenously. On the set-up: dose 1.5 mg/kg, route intravenous. To be noted: rat, in vivo, iv. It counts as ADME, organism-based.
Data set [15] can be described thus: Area under curve after administration to rats at adose of 1.5 mg/kg intravenously. It counts as ADME, organism-based. Set-up: dose 1.5 mg/kg, route intravenous. As to conditions: rat, in vivo, iv.
For data set [16], the target named is T5, Prostaglandin G/H synthase 1 (Rattus norvegicus, UniProt Q63921).
T5 sequence (Q63921 whole entry): T3 sequence (whole entry)
The experiment in a line: Concentration required to inhibit cyclooxygenase-1 in rat blood. The procedure, abridged: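 Fresh rat whole blood was preincubated 1 h at 37 °C with compound (100 μM or a concentration series; DMSO 0.3% final). It was then stimulated 30 min with the Ca²⁺ ionophore A23187. Thromboxane B2 in the plasma was measured by radioimmunoassay.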

Data set [17] in a line: Elimination phase half-life after administration to rats at a dose of 1.5 mg/kg intravenously. It counts as ADME, organism-based. On the set-up: dose 1.5 mg/kg, route intravenous. As to conditions: rat, in vivo, iv.
A short description of data set [18]: Absolute oral bioavailability after administration to rats at a dose of 7.6 mg/kg orally. As to conditions: rat, in vivo. It counts as ADME, organism-based.
Data set [19] is described as follows: Maximum time corresponding to maximum concentration after administration to rats at a dose of 7.6 mg/kg orally. To be noted: rat, in vivo, po. On the set-up: dose 7.6 mg/kg, route oral. It counts as ADME, organism-based.
Data set [20] is described as follows: Maximal concentration in rats after 7.6 mg/kg oral dose. Format: ADME, organism-based. Set-up: dose 7.6 mg/kg, route oral. As to conditions: rat, in vivo.
Data set [21] is described as follows: Maximal concentration in rats after 1.5 mg/kg intravenous dose. Format: ADME, organism-based. Set-up: dose 1.5 mg/kg, route intravenous. To be noted: rat, in vivo.
Data set [22] in a line: Total body clearance after administration to rats at a dose of 1.5 mg/kg intravenously. It counts as ADME, organism-based. On the set-up: dose 1.5 mg/kg, route intravenous. To be noted: rat, in vivo, iv.
The target in a further data set is CYP3A4 (Homo sapiens, UniProt P08684). In words: Interaction with human cytochrome P450 isoform 3A4 expressed in baculovirus-insect cells at 100 uM. Format: ADME. The method, boiled down: as §1
Chain of CYP3A4 (P08684 whole entry, canonical isoform): as the sequence (P08684 whole entry, canonical isoform) above
Data set [23] in a line: Concentration ratio in cerebrospinal fluid and plasma. To be noted: rat.
The target of the next data set is T6, CYP1A2 (Homo sapiens, UniProt P05177).
T6 sequence (P05177 whole entry): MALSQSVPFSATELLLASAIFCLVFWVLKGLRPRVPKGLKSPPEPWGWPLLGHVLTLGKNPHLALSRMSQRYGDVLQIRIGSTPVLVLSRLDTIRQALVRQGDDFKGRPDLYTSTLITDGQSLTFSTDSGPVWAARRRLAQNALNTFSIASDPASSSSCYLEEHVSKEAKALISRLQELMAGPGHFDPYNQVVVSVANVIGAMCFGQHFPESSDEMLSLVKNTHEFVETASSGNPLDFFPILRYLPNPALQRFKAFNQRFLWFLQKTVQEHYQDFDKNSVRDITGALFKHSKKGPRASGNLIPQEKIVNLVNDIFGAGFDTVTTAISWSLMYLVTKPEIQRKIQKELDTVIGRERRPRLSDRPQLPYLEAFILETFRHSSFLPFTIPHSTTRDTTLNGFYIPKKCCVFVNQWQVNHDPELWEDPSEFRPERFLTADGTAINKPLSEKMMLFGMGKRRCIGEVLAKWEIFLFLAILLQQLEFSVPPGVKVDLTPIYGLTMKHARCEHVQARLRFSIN
The experiment in a line: Interaction with human cytochrome P450 isoform 1A2 expressed in baculovirus-insect cells at 100 uM. Format: ADME. The method, boiled down:
as §1

For a further data set, the target named is CYP2C19 (Homo sapiens, UniProt P33261). In words: Interaction with human cytochrome P450 isoform 2C19 expressed in baculovirus-insect cells at 100 uM. It counts as ADME. The method, boiled down: as §1
Chain of CYP2C19 (P33261 whole entry, canonical isoform): as the sequence (P33261 whole entry) above
In the next data set the target is CYP2D6 (Homo sapiens, UniProt P10635). The experiment in a line: Interaction with human cytochrome P450 isoform 2D6 expressed in baculovirus-insect cells at 100 uM. It counts as ADME. The method, boiled down:
as §1

For the next data set, the target named is CYP2C9 (Homo sapiens, UniProt P11712). The experiment in a line: Interaction with human cytochrome P450 isoform 2C9 expressed in baculovirus-insect cells at 100 uM. It counts as ADME. The procedure, abridged:
as §1

T1 sequence (P11712 whole entry, canonical isoform): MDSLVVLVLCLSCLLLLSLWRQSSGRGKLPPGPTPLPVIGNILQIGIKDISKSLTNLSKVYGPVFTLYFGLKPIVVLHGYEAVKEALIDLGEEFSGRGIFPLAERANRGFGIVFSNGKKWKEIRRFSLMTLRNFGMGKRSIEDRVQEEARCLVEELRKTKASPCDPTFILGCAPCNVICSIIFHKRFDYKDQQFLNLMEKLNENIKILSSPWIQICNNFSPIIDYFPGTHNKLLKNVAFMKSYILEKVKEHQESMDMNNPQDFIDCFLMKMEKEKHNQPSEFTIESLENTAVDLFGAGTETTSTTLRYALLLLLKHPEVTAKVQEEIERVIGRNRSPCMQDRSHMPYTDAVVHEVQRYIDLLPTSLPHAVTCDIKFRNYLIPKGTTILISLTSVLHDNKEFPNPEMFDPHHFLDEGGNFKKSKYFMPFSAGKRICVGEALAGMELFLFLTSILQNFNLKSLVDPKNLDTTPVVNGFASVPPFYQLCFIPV
Chain of CYP2D6 (P10635 whole entry, canonical isoform): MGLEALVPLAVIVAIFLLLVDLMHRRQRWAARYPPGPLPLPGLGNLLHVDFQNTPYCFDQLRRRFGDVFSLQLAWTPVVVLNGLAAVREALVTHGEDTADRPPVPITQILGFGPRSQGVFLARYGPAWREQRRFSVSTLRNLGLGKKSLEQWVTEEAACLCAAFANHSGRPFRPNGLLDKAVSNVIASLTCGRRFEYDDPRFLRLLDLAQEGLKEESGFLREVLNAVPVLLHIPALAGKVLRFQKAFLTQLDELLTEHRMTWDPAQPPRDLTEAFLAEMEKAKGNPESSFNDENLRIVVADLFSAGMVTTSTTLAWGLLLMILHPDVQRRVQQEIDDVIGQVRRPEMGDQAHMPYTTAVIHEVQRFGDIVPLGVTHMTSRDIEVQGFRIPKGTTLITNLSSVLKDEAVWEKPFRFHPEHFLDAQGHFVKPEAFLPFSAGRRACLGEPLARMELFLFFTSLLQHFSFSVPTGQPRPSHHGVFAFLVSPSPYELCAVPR
Chain of CYP2C9 (P11712 whole entry, canonical isoform): as the sequence (P11712 whole entry, canonical isoform) above

For the molecule `CC(C)(C(=O)O)c1ccc(-c2ccc(C3CCCCC3)cc2)c(F)c1`, the IC50 against Cytochrome P450 2C9 [1] was found to be 28 µM; against Cytochrome P450 3A4, 59 µM. In addition, the inhibition in data set [2] came out at 47%; in data set [3], 12%; in data set [4], 77%.
For the molecule `CC(C(=O)O)c1ccc(-c2cc(Cl)cc(Cl)c2)c(F)c1` (stereo not given), the Activation on Cytochrome P450 2C9 [5] is recorded as > 50%. Also, the IC50 in data set [6] was found to be 77 µM; in [7] it was 94 µM. The inhibition in data set [3] came out at 65%; in data set [4], 75%. In data set [8], the apparent permeability coefficient (Papp) was > 5 ×10⁻⁶ cm/s.
Turning to `CC(C(=O)O)c1ccc(-c2ccc(C(F)(F)F)cc2)c(F)c1` (stereo not given), in the data set on Caco-2, the Absoption entry was “High”. The molecule also displayed an IC50 in data set [6] of 129 µM. Besides, the Inhibition entry on Cytochrome P450 2C19 [9] is given as “No interactions”. Besides, the inhibition was 40% in data set [3] and 60% in data set [4].
In the case of `CC(C(=O)O)c1ccc(-c2ccccc2)c(F)c1` (stereo not given) [FLURBIPROFEN], the AUC in data set [10] is 311 µg/h/mL; in data set [15], 78 µg/h/mL. For the same molecule, the IC50 in data set [6] turned out to be 305 µM; in [16] it was 0.17 µM. The half-life was 4.9 h in [11] and 5.1 h in data set [17]. The figures for the Clearance in data set [12] and in [22] were 13.9 mL/h and 0.318 mL/min/kg, respectively. In addition, the Inhibition result on Cytochrome P450 2C19 [13] is “No interactions”. Moreover, the Tmax is 0.3 h in data set [14] and 0.5 h in data set [19]. Besides, the Papp in [8] is > 5 ×10⁻⁶ cm/s. The bioavailability in [18] amounted to 78.3%. Besides, the results for the Cmax in data set [20] and in [21] were 49100 ng/mL and 9100 ng/mL, respectively. This molecule had an inhibition in data set [4] of 30%.
With `CC(C(=O)NS(C)(=O)=O)c1ccc(-c2ccc(C(F)(F)F)cc2)c(F)c1` (stereo not given), the inhibition at 100 µM against CYP3A4, on CYP1A2, against CYP2C19, at CYP2D6 and against CYP2C9 was > 50% throughout. The Clearance in [12] was determined as 3.1 mL/h. In addition, in [23], the Ratio was 1.7%. The same molecule yielded an inhibition in [4] of 34%.
